Converted amounts (≈) assume the structure as drawn.

Results on four molecules are retold here after ChEMBL document CHEMBL1126036, “Quinolone antibacterial agents. Synthesis and structure-activity relationships of a series of amino acid prodrugs of racemic and chiral 7-(3-amino-1-pyrrolidinyl)quinolones. Highly soluble quinolone prodrugs with in vivo pseudomonas activity” (J Med Chem, 1992).

Data set [1] is described as follows: Solubility (in 0.1 N HCl). The class given is physicochemical. To be noted: read-out: S. The method, boiled down: (§1)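 Solubility was measured either from HPLC peak areas at equilibrium or by a conventional weight-per-volume method. All solutions were held for 24 h before measurement.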
Data set [2] is described as follows: Solubility (at pH 4). The class given is physicochemical. To be noted: buffer; for solubility: read-out: S. The method, boiled down: as §1
Data set [3] is described as follows: Solubility (at pH 7.4). The class given is physicochemical. To be noted: buffer, read-out: S. The essentials:
as §1

The subject of data set [4] is Escherichia coli. The experiment in a line: In vitro antibacterial activity against gram negative Escherichia coli Vogel. The class given is functional.
The test system of another data set is Enterococcus faecalis. The data set can be described thus: In vitro antibacterial activity against gram positive Enterococcus faecalis MGH-2. The class given is functional.
The target in data set [5] is DNA gyrase (Escherichia coli) (UniProt P0AES6+P0AES4). The experiment in a line: In vitro concentration inhibiting DNA gyrase induced cleavage in Escherichia coli H560. In kind it is functional. The essentials:
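DNA gyrase test run as described in earlier work. The value is the drug concentration (µg/mL) needed to cause DNA cleavage.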

For another data set, the system named is Enterobacter cloacae. The data set can be described thus: In vitro antibacterial activity against gram negative Enterobacter cloacae MA 2646. In kind it is functional.
A further data set relates to Klebsiella pneumoniae. The data set can be described thus: In vitro antibacterial activity against gram negative Klebsiella pneumoniae MGH-2. The class given is functional.
The test system of data set [6] is Escherichia coli. The experiment in a line: In vivo potency against acute systemic infection in mouse caused by Escherichia coli Vogel on oral administration by gavage. The class given is functional. As to conditions: read-out: PD50. The method, boiled down:
(§2)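 Acute systemic mouse infection. A single oral dose was given by gavage at the time of challenge. Potency is reported as the median protective dose (PD50, mg/kg), determined by earlier published methods.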

Data set [7] relates to Streptococcus pneumoniae. The experiment in a line: In vivo potency against acute systemic infection in mouse caused by Streptococcus pneumoniae SV-1 on oral administration by gavage. In kind it is functional. As to conditions: read-out: PD50. The essentials: as §2
The subject of data set [8] is Streptococcus pneumoniae. The data set can be described thus: In vivo potency against acute systemic infection in mouse caused by Streptococcus pneumoniae SV-1 on subcutaneous injection. The class given is functional. As to conditions: sc, read-out: PD50. The essentials: (§3)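 Acute systemic mouse infection. A single subcutaneous dose was injected at the time of challenge. Potency is reported as the median protective dose (PD50, mg/kg), determined by earlier published methods.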

The test system of data set [9] is Escherichia coli. The experiment in a line: In vivo potency against acute systemic infection in mouse caused by Escherichia coli vogel on subcutaneous injection. In kind it is functional. As to conditions: sc, read-out: PD50. The essentials: as §3
The subject of data set [10] is Mus musculus. The data set can be described thus: In vivo potency against acute systemic infection in mouse caused by Pseudomonas aeruginosa UI-18 on oral administration by gavage. To be noted: read-out: PD50. The class given is functional. The method, boiled down:
as §2

Data set [11] concerns Mus musculus. The experiment in a line: In vivo potency against acute systemic infection in mouse caused by Pseudomonas aeruginosa. UI-18. on subcutaneous injection. The class given is functional. To be noted: sc, read-out: PD50. The method, boiled down: as §3
In data set [12] the test system is Mus musculus. The data set can be described thus: In vivo potency against acute systemic infection in mouse caused by Streptococcus pyogenes C-203 on oral administration by gavage. In kind it is functional. As to conditions: read-out: PD50. The essentials:
as §2

Data set [13] has as its system Mus musculus. The data set can be described thus: In vivo potency against acute systemic infection in mouse caused by Streptococcus pyogenes C-203 on subcutaneous injection. The class given is functional. To be noted: sc, read-out: PD50. The essentials: as §3
A further data set deals with Pseudomonas aeruginosa. The data set can be described thus: In vitro antibacterial activity against gram negative Pseudomonas aeruginosa UI-18. The class given is functional.
The test system of a further data set is Providencia rettgeri. The data set can be described thus: In vitro antibacterial activity against gram negative Providencia rettgeri M-1771. In kind it is functional.
Data set [14] has as its system Staphylococcus aureus. The data set can be described thus: In vitro antibacterial activity against gram positive Staphylococcus aureus H-228. In kind it is functional.
For the next data set, the system named is Streptococcus pyogenes. The experiment in a line: In vitro antibacterial activity against gram positive Streptococcus pyogenes C-203. In kind it is functional.
In data set [15] the test system is Staphylococcus aureus. The data set can be described thus: In vitro antibacterial activity against gram positive Staphylococcus aureus UC76. The class given is functional.
Data set [16] deals with Streptococcus pneumoniae. The data set can be described thus: In vitro antibacterial activity against gram positive Streptococcus pneumoniae SV-1. The class given is functional.
The nature of data set [17]: Aqueous solubility. In kind it is physicochemical. As to conditions: water (aqueous); read-out: S. The essentials: as §1

On to `C[C@H](N)C(=O)NC1CCN(c2c(F)cc3c(=O)c(C(=O)O)cn(C4CC4)c3c2F)C1.Cl.O` (stereo partly specified), for which the solubility in data set [1] was found to be 7200 µg/mL; in data set [2], 25000 µg/mL; in data set [3] it was 90 µg/mL; in data set [17], 31000 µg/mL. The MIC in the data set on Escherichia coli [4] worked out at 0.2 µg/mL; against Enterococcus faecalis, 0.4 µg/mL; against Enterobacter cloacae, 0.2 µg/mL; in the data set on Klebsiella pneumoniae, 0.2 µg/mL; with Pseudomonas aeruginosa it was 0.4 µg/mL; in the data set on Providencia rettgeri, 0.2 µg/mL. Further, the MIC in the data set with Staphylococcus aureus [14] was found to be 0.2 µg/mL; against Streptococcus pyogenes, 0.1 µg/mL; with Staphylococcus aureus [15], 0.05 µg/mL; against Streptococcus pneumoniae [16], 0.1 µg/mL. The same molecule gave a Cleavage in data set [5] of 1 µg/mL. Besides, the ED50 was 2 mg/kg in the data set on Escherichia coli [6]; 13 mg/kg in the data set on Streptococcus pneumoniae [7]; 9 mg/kg with Streptococcus pneumoniae [8]; 0.3 mg/kg in the data set with Escherichia coli [9]; 13 mg/kg in the data set with Mus musculus [10]; 2 mg/kg in the data set on Mus musculus [11]. For the same molecule, the ED50 with Mus musculus [12] came out at 12 mg/kg; in the data set with Mus musculus [13], 4 mg/kg.
For the molecule `C[C@H](N)C(=O)N[C@H]1CCN(c2c(F)c(N)c3c(=O)c(C(=O)O)cn(C4CC4)c3c2F)C1.Cl.O`, the solubility was determined as 2800 µg/mL in data set [1], 58000 µg/mL in [2], 40 µg/mL in data set [3] and 18000 µg/mL in data set [17]. The minimal inhibitory concentration (MIC) came out at 0.05 µg/mL in the data set with Escherichia coli [4]; 0.2 µg/mL with Enterococcus faecalis; 0.05 µg/mL against Enterobacter cloacae; 0.2 µg/mL with Klebsiella pneumoniae; 1.6 µg/mL in the data set on Pseudomonas aeruginosa; 0.4 µg/mL in the data set on Providencia rettgeri. The MIC came out at 0.1 µg/mL against Staphylococcus aureus [14], 0.05 µg/mL with Streptococcus pyogenes, 0.025 µg/mL in the data set on Staphylococcus aureus [15] and 0.05 µg/mL against Streptococcus pneumoniae [16]. In addition, the Cleavage in [5] was found to be 2.5 µg/mL. In addition, the ED50 in the data set with Escherichia coli [6] was 5 mg/kg; in the data set with Streptococcus pneumoniae [7], 17 mg/kg; in the data set on Streptococcus pneumoniae [8], 13 mg/kg; in the data set on Escherichia coli [9] it was 2.5 mg/kg; with Mus musculus [10] it was 9.6 mg/kg; in the data set on Mus musculus [11] it was 4 mg/kg. Also, the figures for the ED50 in the data set on Mus musculus [12] and with Mus musculus [13] were 6.3 mg/kg and 23 mg/kg, respectively.
`Nc1c(F)c(N2CCC(N)C2)c(F)c2c1c(=O)c(C(=O)O)cn2C1CC1` (stereo unspecified): the solubility in data set [1] was determined as 100 µg/mL (≈ 274 µM); in data set [2], 3200 µg/mL (≈ 8780 µM); in [3], 80 µg/mL (≈ 220 µM); in data set [17], 2400 µg/mL (≈ 6590 µM). Besides, the MIC in the data set with Escherichia coli [4] stood at 0.006 µg/mL (≈ 0.0165 µM); against Enterococcus faecalis it was 0.025 µg/mL (≈ 0.0686 µM); against Enterobacter cloacae, 0.006 µg/mL (≈ 0.0165 µM); in the data set on Klebsiella pneumoniae it was 0.006 µg/mL (≈ 0.0165 µM); against Pseudomonas aeruginosa it was 0.05 µg/mL (≈ 0.137 µM); in the data set with Providencia rettgeri, 0.025 µg/mL (≈ 0.0686 µM). The MIC in the data set with Staphylococcus aureus [14] was 0.013 µg/mL (≈ 0.0357 µM); against Streptococcus pyogenes, 0.025 µg/mL (≈ 0.0686 µM); in the data set with Staphylococcus aureus [15], 0.006 µg/mL (≈ 0.0165 µM); with Streptococcus pneumoniae [16], 0.006 µg/mL (≈ 0.0165 µM). The same molecule registered a Cleavage in [5] of 0.25 µg/mL. Besides, the ED50 with Escherichia coli [6] amounted to 2 mg/kg; in the data set with Streptococcus pneumoniae [7], 20 mg/kg; in the data set with Streptococcus pneumoniae [8] it was 9 mg/kg; in the data set with Escherichia coli [9], 0.4 mg/kg; in the data set with Mus musculus [10] it was 16 mg/kg; in the data set on Mus musculus [11], 4 mg/kg. In addition, the ED50 in the data set with Mus musculus [12] is 24 mg/kg; in the data set on Mus musculus [13] it was 6 mg/kg.
Regarding `NC1CCN(c2nc3c(cc2F)c(=O)c(C(=O)O)cn3-c2ccc(F)cc2F)C1` (stereo unspecified) [TOSUFLOXACIN], the solubility in data set [1] is 400 µg/mL (≈ 989 µM); in data set [3] it was 100 µg/mL (≈ 247 µM); in data set [17], 650 µg/mL (≈ 1610 µM). The same molecule registered a S in data set [2] of 0.55 mg/mL. Besides, the minimum inhibitory concentration (MIC) with Escherichia coli [4] is 0.013 µg/mL (≈ 0.0322 µM); in the data set on Enterococcus faecalis, 0.1 µg/mL (≈ 0.247 µM); against Enterobacter cloacae, 0.025 µg/mL (≈ 0.0618 µM); against Klebsiella pneumoniae, 0.05 µg/mL (≈ 0.124 µM); in the data set with Pseudomonas aeruginosa it was 0.4 µg/mL (≈ 0.989 µM); against Providencia rettgeri, 0.1 µg/mL (≈ 0.247 µM). Besides, the MIC worked out at 0.05 µg/mL (≈ 0.124 µM) against Staphylococcus aureus [14], 0.05 µg/mL (≈ 0.124 µM) with Streptococcus pyogenes, 0.025 µg/mL (≈ 0.0618 µM) with Staphylococcus aureus [15] and 0.025 µg/mL (≈ 0.0618 µM) in the data set with Streptococcus pneumoniae [16]. The ED50 with Escherichia coli [6] is 1 mg/kg; in the data set on Streptococcus pneumoniae [7], 14 mg/kg; with Streptococcus pneumoniae [8], 3 mg/kg; with Escherichia coli [9], 0.3 mg/kg; with Mus musculus [10], 6 mg/kg; in the data set with Mus musculus [11], 4 mg/kg. In addition, the ED50 with Mus musculus [12] worked out at 5 mg/kg; in the data set on Mus musculus [13], 3 mg/kg.

One may read the MIC as the lowest concentration found to suppress growth. A high value points to a less susceptible organism.
